Laboratory results: ChEMBL document CHEMBL3352424, “Synthesis, biological evaluation and 3D-QSAR study of hydrazide, semicarbazide and thiosemicarbazide derivatives of 4-(adamantan-1-yl)quinoline as anti-tuberculosis agents” (Eur J Med Chem, 2014)
In brackets after ≈: the same amount, converted by molar mass.

How the values were obtained:
L929 = assay: Cytotoxicity against mouse L929 cells assessed as reduction in cell viability up to 200 ug/ml after 5 days by MTT assay; type: cell-based; conditions: l929, 120 h
In short: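 MTT viability assay in mouse fibroblasts, run on compounds active against TB, with 200 µg/mL as the highest test concentration.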

[1] = tested on: Mycobacterium tuberculosis; assay: Antitubercular activity against Mycobacterium tuberculosis H37Rv strain at 6.25 ug/ml by microplate alamar blue assay; type: functional
[2] = tested on: Mycobacterium tuberculosis; assay: Antitubercular activity against Mycobacterium tuberculosis H37Rv strain by BACTEC 460 radiometric assay; type: functional, organism-based

SMILES: C=CCNC(=S)NNC(=O)c1cc(C23CC4CC(CC(C4)C2)C3)c2ccccc2n1
- Activity (L929): Non-toxic
- inhibition at 6.25 µg/mL [1]: 77%
- IC50 [2]: 4.07 µM
- MIC90 [2]: 6.25 µg/mL (≈ 14.9 µM)

SMILES: O=C(NNC(=O)c1cccs1)c1cc(C23CC4CC(CC(C4)C2)C3)c2ccccc2n1
- Activity (L929): Non-toxic
- inhibition at 6.25 µg/mL [1]: 9%
- IC50 [2]: 148 µM
- MIC90 [2]: 6.25 µg/mL (≈ 14.5 µM)

SMILES: O=C(NNC(=O)c1cc(C23CC4CC(CC(C4)C2)C3)c2ccccc2n1)Nc1ccc(F)cc1
- Activity (L929): Non-toxic
- inhibition at 6.25 µg/mL [1]: 68%
- IC50 [2]: 6.46 µM
- MIC90 [2]: 6.25 µg/mL (≈ 13.6 µM)

SMILES: CCCCOc1ccc(NC(=O)NNC(=O)c2cc(C34CC5CC(CC(C5)C3)C4)c3ccccc3n2)cc1
- Activity (L929): Non-toxic
- inhibition at 6.25 µg/mL [1]: 61%
- IC50 [2]: 7.76 µM
- MIC90 [2]: 6.25 µg/mL (≈ 12.2 µM)

SMILES: COc1cc(NC(=S)NNC(=O)c2cc(C34CC5CC(CC(C5)C3)C4)c3ccccc3n2)cc(OC)c1OC
- Activity (L929): Non-toxic
- inhibition at 6.25 µg/mL [1]: 46%
- IC50 [2]: 14.5 µM
- MIC90 [2]: 6.25 µg/mL (≈ 11.4 µM)

SMILES: O=C(NNC(=S)Nc1ccc([N+](=O)[O-])cc1Cl)c1cc(C23CC4CC(CC(C4)C2)C3)c2ccccc2n1
- Activity (L929): Non-toxic
- inhibition at 6.25 µg/mL [1]: 96%
- IC50 [2]: 0.49 µM
- MIC90 [2]: 6.25 µg/mL (≈ 11.7 µM)

SMILES: CCc1cccc(CC)c1NC(=O)NNC(=O)c1cc(C23CC4CC(CC(C4)C2)C3)c2ccccc2n1
- Activity (L929): Non-toxic
- inhibition at 6.25 µg/mL [1]: 27%
- IC50 [2]: 33.9 µM
- MIC90 [2]: 6.25 µg/mL (≈ 12.6 µM)

SMILES: COc1ccc(NC(=O)NNC(=O)c2cc(C34CC5CC(CC(C5)C3)C4)c3ccccc3n2)cc1
- Activity (L929): Non-toxic
- inhibition at 6.25 µg/mL [1]: 78%
- IC50 [2]: 3.72 µM
- MIC90 [2]: 6.25 µg/mL (≈ 13.3 µM)

SMILES: CCCCCCCCCCCCCCCCNC(=O)NNC(=O)c1cc(C23CC4CC(CC(C4)C2)C3)c2ccccc2n1
- Activity (L929): Non-toxic
- inhibition at 6.25 µg/mL [1]: 16%
- IC50 [2]: 56.2 µM
- MIC90 [2]: 6.25 µg/mL (≈ 10.6 µM)

SMILES: O=C(NNC(=S)Nc1cccc2ccccc12)c1cc(C23CC4CC(CC(C4)C2)C3)c2ccccc2n1
- Activity (L929): Non-toxic
- inhibition at 6.25 µg/mL [1]: 44%
- IC50 [2]: 15.8 µM
- MIC90 [2]: 6.25 µg/mL (≈ 12.3 µM)

SMILES: O=C(NNC(=S)Nc1cc(Cl)ccc1Cl)c1cc(C23CC4CC(CC(C4)C2)C3)c2ccccc2n1
- Activity (L929): Non-toxic
- inhibition at 6.25 µg/mL [1]: 43%
- IC50 [2]: 15.8 µM
- MIC90 [2]: 6.25 µg/mL (≈ 11.9 µM)

SMILES: O=C(NNC(=S)Nc1cccc(Cl)c1Cl)c1cc(C23CC4CC(CC(C4)C2)C3)c2ccccc2n1
- Activity (L929): Non-toxic
- inhibition at 6.25 µg/mL [1]: 74%
- IC50 [2]: 4.17 µM
- MIC90 [2]: 6.25 µg/mL (≈ 11.9 µM)

SMILES: O=C(NNC(=O)c1cc(C23CC4CC(CC(C4)C2)C3)c2ccccc2n1)NC1CCCC1
- Activity (L929): Non-toxic
- inhibition at 6.25 µg/mL [1]: 84%
- IC50 [2]: 2.75 µM
- MIC90 [2]: 6.25 µg/mL (≈ 14.4 µM)

SMILES: Cc1cccc(C)c1NC(=S)NNC(=O)c1cc(C23CC4CC(CC(C4)C2)C3)c2ccccc2n1
- Activity (L929): Non-toxic
- inhibition at 6.25 µg/mL [1]: 51%
- IC50 [2]: 12.3 µM
- MIC90 [2]: 6.25 µg/mL (≈ 12.9 µM)

SMILES: CCc1ccccc1NC(=S)NNC(=O)c1cc(C23CC4CC(CC(C4)C2)C3)c2ccccc2n1
- Activity (L929): Non-toxic
- inhibition at 6.25 µg/mL [1]: 89%
- IC50 [2]: 1.58 µM
- MIC90 [2]: 6.25 µg/mL (≈ 12.9 µM)

SMILES: O=C(NNC(=O)c1cc(C23CC4CC(CC(C4)C2)C3)c2ccccc2n1)c1cccnc1
- Activity (L929): Non-toxic
- inhibition at 6.25 µg/mL [1]: 74%
- IC50 [2]: 5.13 µM
- MIC90 [2]: 6.25 µg/mL (≈ 14.7 µM)

SMILES: O=C(NNC(=O)c1cc(C23CC4CC(CC(C4)C2)C3)c2ccccc2n1)c1cccc(C(F)(F)F)c1
- Activity (L929): Non-toxic
- inhibition at 6.25 µg/mL [1]: 69%
- IC50 [2]: 5.75 µM
- MIC90 [2]: 6.25 µg/mL (≈ 12.7 µM)

SMILES: NNC(=O)c1ccncc1 [ISONIAZID]
- MIC99 [2]: 0.1 µg/mL (≈ 0.729 µM)

SMILES: CO[C@H]1/C=C/O[C@@]2(C)Oc3c(C)c(O)c4c(O)c(c(/C=N/N5CCN(C)CC5)c(O)c4c3C2=O)NC(=O)/C(C)=C\C=C\[C@H](C)[C@H](O)[C@@H](C)[C@@H](O)[C@@H](C)[C@H](OC(C)=O)[C@@H]1C [RIFAMPIN]
- inhibition at 6.25 µg/mL [1]: 99%
- MIC99 [2]: 0.2 µg/mL (≈ 0.243 µM)
